The source of these data is ChEMBL document CHEMBL4513216, “Probing the Open Global Health Chemical Diversity Library for Multistage-Active Starting Points for Next-Generation Antimalarials” (ACS Infect Dis, 2020).

A short description of this data set: Toxicity liver stage against HepG2, at 10uM. Also noted: test concentration 10 uM, cell line HepG2-A16-CD81EGFP. Particulars: human, HepG2-A16-CD81EGFP cells; read-out: INHIBITION
The data set is classed as cell-based. Put shortly: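 Uninfected HepG2-A16-CD81EGFP cells, 3 × 10^3 per well, 1536-well, plated on prespotted compound at 10 μM final, parasite-free screening media added to match infected plates; puromycin 10 μM positive, DMSO 0.5% negative; run in parallel with 48 h PbLuc assay at 37 °C, 5% CO2; viability by CellTiter-Glo luminescence, normalized to controls.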
Take `Cn1c2ccccc2c2ncn(CCCN3CCOCC3)c(=O)c21`: the cytotoxicity at 10 µM was 18.3%.

Take `CC(=O)c1ccc(C(=O)NCCCOC(C)c2ccccc2)s1` (stereo not given): the cytotoxicity at 10 µM is -14.1%. For `c1ccc(N2CCCC3(CCN(Cc4nccs4)C3)C2)nc1` (stereo not given) the value was 6.94%; for `CS(=O)(=O)Nc1cnn(Cc2cccc(Cl)c2)c1`, -2.44%. For `COc1ccc(CNc2cc3[nH]c(O)nc3cc2C)cc1` the value was 18.1%. For `CCN(CC)C(=O)c1ccn(COc2ccccc2)n1`, the cytotoxicity at 10 µM is -0.911%. For `CC(C)N1CCOC(c2cc(CCO)[nH]n2)C1` (stereo not given) the value was 1.47%; for `Cn1nccc1C(=O)N1Cc2ccccc2OC2(CCOCC2)C1`, -24.7%. Turning to `CC(=O)N1CCN(c2cc(C3CN(C(C)=O)CCO3)nc(C)n2)CC1` (stereo not given), the cytotoxicity at 10 µM was -22.8%. For `COc1ccc(-c2cccc(CC3(C(=O)O)CCOCC3)c2)cc1` the value was -34.3%; for `CNC(=O)c1ccc(C2CN(C(=O)c3cnn(C)c3)CCO2)nc1` (stereo not given), -24.2%; for `CN1CCC2(CC1)Cc1ccccc1CN(C(=O)CN)C2`, -1.63%.

For the compound `COc1ccc(SC(C)C(=O)N2CCC(NC(=O)C3CC3)CC2)cc1` (stereo not given), the cytotoxicity at 10 µM was -9.11%. Consider `CCCc1nc(CN(C)CCOc2ccccc2)cs1`, for which the cytotoxicity at 10 µM is -8.53%. As for `Cc1c(NC(C)C(C)C)cccc1C(=O)NCc1cnn(C)c1` (stereo not given), the figure is 27%. For `COc1c(C(=O)NCC(C)Sc2ccccc2)c(C)nn1C` (stereo not given), the cytotoxicity at 10 µM is 12.1%. For `CCN(Cc1ccco1)C(=O)NCC(c1cccs1)N(C)C` (stereo not given) the value was 16.3%; for `O=C(NCc1cscn1)NC1CCN(c2ncccc2Cl)C1` (stereo not given), -1.24%. For `COc1ccc(NC(C)C(=O)N2CCN(c3ncccn3)CC2)cn1` (stereo not given) the value was -4.71%; for `O=C1CN(CC2CC2)Cc2nc(NCc3ccccc3)sc21`, -12.3%. Consider `CC(C)N(Cc1nc(-c2cccs2)no1)CC1CCC(=O)N1` (stereo not given), for which the cytotoxicity at 10 µM is -0.475%. For `COc1c(F)cc(CN2CCCC3(CC2)CNC(=O)O3)cc1Cl` (stereo not given) the value was 0.465%. Consider `CSCC(=O)N1CCCC(CCC(=O)N(C)CCc2ccccn2)C1` (stereo not given), for which the cytotoxicity at 10 µM is -3.09%.

For the compound `O=C1[C@@H]2CN(c3ncnc4sccc34)C[C@]2(C(=O)O)CN1CC1CC1`, the cytotoxicity at 10 µM was 0.977%.

As to `Cn1cc(CN2CCC[C@]3(C(=O)O)CN(c4cnccn4)CC[C@@H]23)cn1`, the cytotoxicity at 10 µM is -0.226%. For `CCn1cc(CN2CCCCC2CCn2ccnc2C)cc1C#N` (stereo not given) the value was -3.09%.

Take `CCc1ccc(C2c3nc[nH]c3CCN2Cc2nccn2CC)nc1` (stereo not given): the cytotoxicity at 10 µM is -0.123%. As for `CN(CCO)Cc1nnc(C2CCN(C(=O)c3ccccn3)CC2)n1C`, the cytotoxicity at 10 µM is 0.5%. As for `Cc1nc(N(C)CCN(C)C)c2cnn(C)c2n1`, the figure is 4.63%. As for `CNCc1cc(F)ccc1Oc1ccc(F)cc1`, the figure is -1%; as for `Cc1noc(C(C)C)c1C(=O)NCc1ccc(N(C)C)c(F)c1`, 1.17%; as for `Cc1cc(C)c(CNC(=O)NCC(O)c2ccc(Cl)cc2)c(=O)[nH]1` (stereo not given), -7.03%. As for `Cc1cc(C)c(CNC(=O)NCc2cc(F)cc(F)c2)c(=O)[nH]1`, the figure is -4.98%. Consider `CC(C)(C)c1ncc(C(=O)NCCNC(=O)c2ccc(O)cc2)s1`, for which the cytotoxicity at 10 µM worked out at 45.3%. For `CN(C)c1cc(C(=O)N2CCCN(Cc3nccn3C)CC2)ccn1` the value was -1.56%. As for `O=C(CCCNc1ncccn1)Nc1cc(C(F)(F)F)c[nH]c1=O`, the cytotoxicity at 10 µM was -1.34%. As for `Cc1nccc(C(=O)N2CCCN(Cc3nccn3C(C)C)CC2)n1`, the figure is -10.2%; as for `Cc1nc(C)n(C2CCCN(C(=O)c3cc(C4CC4)on3)C2)n1` (stereo not given), -3.87%; as for `N#Cc1cccnc1N1CCCN(C(=O)CCn2cccn2)CC1`, 2.81%.

On to `COc1ccc(-c2ccnc(C3CCNCC3)c2)cc1`, for which the cytotoxicity at 10 µM is -41.4%.
